Data taken from ChEMBL document CHEMBL4190329, “Design, Synthesis, and Biological Evaluation of the First c-Met/HDAC Inhibitors Based on Pyridazinone Derivatives” (ACS Med Chem Lett, 2017).
Calls of active or inactive are those of the source. The calls are words filed in the database; no cut-off is given here.

Legend:
[1] = molecular target: T1, Hepatocyte growth factor receptor (Homo sapiens, UniProt P08581); assay: Inhibition of recombinant human His-tagged c-Met cytoplasmic domain (956 to 1390 residues) expressed in baculovirus expression system using poly (Glu,Tyr)4:1 as substrate after 60 mins by spectrophotometric analysis
Histone deacetylase 1 [2] = molecular target: T2, Histone deacetylase 1 (Homo sapiens, UniProt Q13547); assay: Inhibition of recombinant human full length HDAC1 expressed in baculovirus infected Sf9 insect cells using biotinylated lysine 9 acetylated histone H3 (1 to 21 residues) as substrate incubated for 5 mins followed by substrate addition measured after 60 mins by HTRF assay
EBC-1 = assay: Antiproliferative activity against human EBC1 cells after 72 hrs by SRB assay; assay type: functional, cell-based; settings: EBC-1, 72 h
HCT-116 = assay: Antiproliferative activity against human HCT116 cells after 72 hrs by SRB assay; assay type: functional, cell-based; settings: HCT-116, 72 h
Histone deacetylase 1 [3] = molecular target: T2, Histone deacetylase 1; assay: Potency index, ratio of chidamide IC50 to compound IC50 for recombinant human full length HDAC1 expressed in baculovirus infected Sf9 insect cells
[4] = molecular target: T1, Hepatocyte growth factor receptor; assay: Inhibition of phosphorylation of c-MET at Tyr1234/1235 residues in human EBC1 cells after 24 hrs by Western blot analysis; assay type: cell-based
In short: (§1)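 Intact EBC-1 cells were treated with the compound at several concentrations for 24 h. Protein levels were then read by immunoblotting with specific antibodies.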

[5] = molecular target: T1, Hepatocyte growth factor receptor; assay: Inhibition of c-MET in human EBC1 cells assessed as decrease in Akt phosphorylation at Ser473 residues after 24 hrs by Western blot analysis; assay type: cell-based; in short: as §1
[6] = molecular target: T1, Hepatocyte growth factor receptor; assay: Inhibition of c-MET in human EBC1 cells assessed as decrease in Erk1/2 phosphorylation at Thr202/Tyr204 residues after 24 hrs by Western blot analysis; assay type: cell-based; in short: as §1
Histone deacetylase 1 [7] = molecular target: T2, Histone deacetylase 1; assay: Inhibition of HDAC1 in human EBC1 cells assessed as increase in p21 levels at 0.01 to 10 uM after 24 hrs by Western blot analysis; assay type: cell-based; in short: as §1
Histone deacetylase 1 [8] = molecular target: T2, Histone deacetylase 1; assay: Inhibition of HDAC1 in human EBC1 cells assessed as increase in acetyl-Histone H3 levels at Lys9/Lys14 residues at 0.01 to 10 uM after 24 hrs by Western blot analysis; assay type: cell-based; in short: as §1
[9] = molecular target: T3, Protein deacetylase HDAC6 (Homo sapiens) (UniProt Q9UBN7); assay: Inhibition of HDAC6 in human EBC1 cells assessed as […] in acetyl alpha-tubulin level at Lys40 at 0.01 to 10 uM after 24 hrs by Western blot analysis; assay type: cell-based
T3 sequence (whole entry): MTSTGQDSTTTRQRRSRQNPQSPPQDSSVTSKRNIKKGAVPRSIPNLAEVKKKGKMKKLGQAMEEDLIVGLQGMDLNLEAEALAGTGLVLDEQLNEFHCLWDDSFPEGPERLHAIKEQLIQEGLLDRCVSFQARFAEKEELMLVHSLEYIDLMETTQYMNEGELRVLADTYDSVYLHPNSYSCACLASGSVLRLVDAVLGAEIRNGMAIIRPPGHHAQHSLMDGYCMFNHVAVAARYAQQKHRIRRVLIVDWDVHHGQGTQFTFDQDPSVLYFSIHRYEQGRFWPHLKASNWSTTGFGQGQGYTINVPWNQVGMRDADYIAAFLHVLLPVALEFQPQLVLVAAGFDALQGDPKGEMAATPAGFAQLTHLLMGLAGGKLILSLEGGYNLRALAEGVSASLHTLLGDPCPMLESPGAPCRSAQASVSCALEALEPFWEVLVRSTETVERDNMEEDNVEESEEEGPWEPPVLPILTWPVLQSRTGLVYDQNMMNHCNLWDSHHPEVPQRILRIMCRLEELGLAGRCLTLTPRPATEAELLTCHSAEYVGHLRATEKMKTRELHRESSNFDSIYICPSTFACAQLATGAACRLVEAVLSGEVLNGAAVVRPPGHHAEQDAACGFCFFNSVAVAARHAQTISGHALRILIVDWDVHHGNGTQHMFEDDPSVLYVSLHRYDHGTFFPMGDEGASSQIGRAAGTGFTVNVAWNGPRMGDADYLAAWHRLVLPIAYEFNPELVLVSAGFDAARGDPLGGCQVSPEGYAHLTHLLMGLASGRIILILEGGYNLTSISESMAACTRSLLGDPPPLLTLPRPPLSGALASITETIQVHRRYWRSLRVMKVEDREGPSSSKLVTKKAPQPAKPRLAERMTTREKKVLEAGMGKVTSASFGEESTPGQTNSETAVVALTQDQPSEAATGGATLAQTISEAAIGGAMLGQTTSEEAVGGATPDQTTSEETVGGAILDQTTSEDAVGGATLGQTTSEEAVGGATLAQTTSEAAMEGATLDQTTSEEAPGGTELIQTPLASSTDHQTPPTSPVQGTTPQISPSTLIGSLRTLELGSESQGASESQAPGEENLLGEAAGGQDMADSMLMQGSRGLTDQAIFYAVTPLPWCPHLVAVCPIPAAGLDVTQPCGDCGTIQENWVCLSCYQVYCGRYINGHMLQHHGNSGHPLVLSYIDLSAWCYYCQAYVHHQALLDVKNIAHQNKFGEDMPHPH

T1 sequence (P08581 whole entry, the tested form may be a part): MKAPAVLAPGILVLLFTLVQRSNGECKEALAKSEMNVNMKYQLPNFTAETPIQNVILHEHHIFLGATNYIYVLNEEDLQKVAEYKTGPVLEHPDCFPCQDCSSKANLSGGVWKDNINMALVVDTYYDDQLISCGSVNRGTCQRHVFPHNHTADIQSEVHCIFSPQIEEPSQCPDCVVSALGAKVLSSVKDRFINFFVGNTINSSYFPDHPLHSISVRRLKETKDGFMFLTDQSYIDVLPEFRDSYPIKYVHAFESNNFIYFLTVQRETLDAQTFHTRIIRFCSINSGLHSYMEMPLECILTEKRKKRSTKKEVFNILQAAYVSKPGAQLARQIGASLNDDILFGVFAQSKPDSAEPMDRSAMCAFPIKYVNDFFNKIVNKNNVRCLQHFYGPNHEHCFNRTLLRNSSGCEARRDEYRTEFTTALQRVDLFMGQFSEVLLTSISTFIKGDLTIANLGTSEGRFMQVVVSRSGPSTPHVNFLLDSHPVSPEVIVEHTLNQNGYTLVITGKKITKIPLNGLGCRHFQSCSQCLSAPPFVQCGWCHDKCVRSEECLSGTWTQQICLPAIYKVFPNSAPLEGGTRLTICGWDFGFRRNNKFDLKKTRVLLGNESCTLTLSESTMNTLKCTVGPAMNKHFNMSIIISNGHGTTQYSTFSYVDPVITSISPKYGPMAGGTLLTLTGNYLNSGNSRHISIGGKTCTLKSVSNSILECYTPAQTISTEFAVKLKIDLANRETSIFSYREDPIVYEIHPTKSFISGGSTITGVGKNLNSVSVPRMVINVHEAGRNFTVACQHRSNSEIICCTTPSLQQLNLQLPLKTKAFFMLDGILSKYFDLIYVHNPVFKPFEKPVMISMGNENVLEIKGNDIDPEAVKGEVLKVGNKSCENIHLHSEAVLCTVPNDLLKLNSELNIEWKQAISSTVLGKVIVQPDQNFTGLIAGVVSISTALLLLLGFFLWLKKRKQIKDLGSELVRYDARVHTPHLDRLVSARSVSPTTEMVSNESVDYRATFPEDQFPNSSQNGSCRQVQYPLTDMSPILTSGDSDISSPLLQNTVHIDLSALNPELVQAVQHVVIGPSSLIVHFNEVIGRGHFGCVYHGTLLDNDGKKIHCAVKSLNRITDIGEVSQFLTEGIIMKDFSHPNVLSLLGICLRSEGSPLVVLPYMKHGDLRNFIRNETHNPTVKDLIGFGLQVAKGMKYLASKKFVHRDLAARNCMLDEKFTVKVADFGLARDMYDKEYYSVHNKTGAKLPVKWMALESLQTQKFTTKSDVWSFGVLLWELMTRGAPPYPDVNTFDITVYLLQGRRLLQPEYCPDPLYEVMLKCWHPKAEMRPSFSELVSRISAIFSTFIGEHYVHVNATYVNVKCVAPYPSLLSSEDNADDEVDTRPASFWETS
T2 sequence (Q13547 whole entry, the tested form may be a part): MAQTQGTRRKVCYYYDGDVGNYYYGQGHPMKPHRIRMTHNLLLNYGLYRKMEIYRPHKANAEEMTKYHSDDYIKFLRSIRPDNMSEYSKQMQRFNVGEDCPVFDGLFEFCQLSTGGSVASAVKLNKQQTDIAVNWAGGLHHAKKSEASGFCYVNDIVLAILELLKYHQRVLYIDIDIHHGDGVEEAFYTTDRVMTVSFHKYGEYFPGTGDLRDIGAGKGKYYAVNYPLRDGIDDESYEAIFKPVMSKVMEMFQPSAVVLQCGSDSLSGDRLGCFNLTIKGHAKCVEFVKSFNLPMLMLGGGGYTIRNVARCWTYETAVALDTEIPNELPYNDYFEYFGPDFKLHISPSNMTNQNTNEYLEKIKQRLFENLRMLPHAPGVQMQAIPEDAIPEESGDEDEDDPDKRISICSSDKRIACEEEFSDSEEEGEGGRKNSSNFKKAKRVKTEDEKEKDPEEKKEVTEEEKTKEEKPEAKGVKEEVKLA

With Cn1cc(-c2ccc(=O)n(CCOc3ccnc4cc(OCc5ccc(CCC(=O)Nc6ccccc6N)cc5)ccc34)n2)cn1 the IC50 [1] was 5.1 nM, the IC50 (Histone deacetylase 1 [2]) was greater than 1000 nM and the IC50 (EBC-1) was 210 nM. It also gave an IC50 (HCT-116) greater than 10000 nM.
Cn1cc(-c2ccc(=O)n(CCOc3ccnc4cc(Nc5ccc(C(=O)Nc6ccccc6N)nc5)ccc34)n2)cn1 gave an IC50 [1] of 3.7 nM, an IC50 (Histone deacetylase 1 [2]) of 129 nM and an IC50 (EBC-1) of 450 nM. The IC50 (HCT-116) was greater than 10000 nM.
Compound CNC(=O)CCCCCOc1ccc2c(OCCn3nc(-c4cnn(C)c4)ccc3=O)ccnc2c1 has an IC50 [1] of 1.2 nM, an IC50 (Histone deacetylase 1 [2]) greater than 1000 nM and an IC50 (EBC-1) of 79 nM. It also gave an IC50 (HCT-116) greater than 10000 nM.
In the case of Cn1cc(-c2ccc(=O)n(CCOc3ccnc4cc(OCCCOc5ccc(C(=O)Nc6ccccc6N)nc5)ccc34)n2)cn1, the IC50 [1] is reported as 0.71 nM, the IC50 (Histone deacetylase 1 [2]) is reported as 38 nM and the IC50 (EBC-1) is reported as 58 nM. For the same compound, the IC50 (HCT-116) was 1300 nM, the Ratio IC50 (Histone deacetylase 1 [3]) was 4 and the inhibition [4] was “Dose-dependent effect”. The inhibition [5] was “Dose-dependent effect”, the inhibition [6] was “Dose-dependent effect” and the inhibition (Histone deacetylase 1 [7]) was “Active”. The inhibition (Histone deacetylase 1 [8]) was “Active” and the inhibition [9] was “inactive”.
Cn1cc(-c2ccc(=O)n(CCOc3ccnc4cc(OCCCCCS)ccc34)n2)cn1 gave an IC50 [1] of 1.5 nM, an IC50 (Histone deacetylase 1 [2]) of 329 nM and an IC50 (EBC-1) of 640 nM. For the same compound, the IC50 (HCT-116) was greater than 10000 nM.
For Nc1cc(F)ccc1NC(=O)c1ccc(CNC(=O)/C=C/c2cccnc2)cc1 [TUCIDINOSTAT], the IC50 (EBC-1) was 2900 nM and the IC50 (HCT-116) was 7800 nM.
For Cn1cc(-c2ccc(=O)n(CCOc3ccnc4cc(OCc5ccc(/C=C/C(=O)Nc6ccccc6N)nc5)ccc34)n2)cn1, the IC50 [1] was 0.63 nM, the IC50 (Histone deacetylase 1 [2]) was 625 nM and the IC50 (EBC-1) was 46 nM. For the same compound, the IC50 (HCT-116) was 7900 nM.
For Cn1cc(-c2ccc(=O)n(CCOc3ccnc4cc(OCCCCCC(=O)NO)ccc34)n2)cn1, the IC50 [1] was 0.73 nM, the IC50 (Histone deacetylase 1 [2]) was 216 nM and the IC50 (EBC-1) was 460 nM. For the same compound, the IC50 (HCT-116) was greater than 10000 nM.
Compound Cn1cc(-c2ccc(=O)n(CCOc3ccnc4cc(OCc5ccc(/C=C/C(=O)Nc6ccccc6N)cc5)ccc34)n2)cn1 has an IC50 [1] of 1.1 nM, an IC50 (Histone deacetylase 1 [2]) greater than 1000 nM and an IC50 (EBC-1) of 490 nM. It also gave an IC50 (HCT-116) greater than 10000 nM.
Cn1cc(-c2ccc(=O)n(CCOc3ccnc4cc(OCCCC(=O)NO)ccc34)n2)cn1 gave an IC50 [1] of 1 nM, an IC50 (Histone deacetylase 1 [2]) greater than 1000 nM and an IC50 (EBC-1) of 870 nM. For the same compound, the IC50 (HCT-116) was greater than 10000 nM.
For Cn1cc(-c2ccc(=O)n(CCOc3ccnc4cc(OCCCCC(=O)NO)ccc34)n2)cn1, the IC50 [1] was 0.96 nM, the IC50 (Histone deacetylase 1 [2]) was greater than 1000 nM and the IC50 (EBC-1) was 370 nM. It also gave an IC50 (HCT-116) greater than 10000 nM.
For O=c1ccc(-n2ccc3ccc(F)cc32)nn1CCOc1ccnc2cc(OCCCN3CCOCC3)ccc12, the IC50 [1] was 0.84 nM, the IC50 (Histone deacetylase 1 [2]) was greater than 1000 nM and the IC50 (EBC-1) was 60 nM. For the same compound, the IC50 (HCT-116) was greater than 10000 nM.
Compound Cn1cc(-c2ccc(=O)n(CCOc3ccnc4cc(OCCCCCC(=O)Nc5ccccc5N)ccc34)n2)cn1 has an IC50 [1] of 0.96 nM, an IC50 (Histone deacetylase 1 [2]) of 221 nM and an IC50 (EBC-1) of 370 nM. For the same compound, the IC50 (HCT-116) was 7000 nM.
CC(=O)CCCCCOc1ccc2c(OCCn3nc(-c4cnn(C)c4)ccc3=O)ccnc2c1 showed an IC50 [1] of 1 nM, an IC50 (Histone deacetylase 1 [2]) greater than 1000 nM and an IC50 (EBC-1) of 25 nM. It also gave an IC50 (HCT-116) greater than 10000 nM.
Compound Cn1cc(-c2ccc(=O)n(CCOc3ccnc4cc(OCCCCCCC(=O)NO)ccc34)n2)cn1 has an IC50 [1] of 0.54 nM, an IC50 (Histone deacetylase 1 [2]) of 18 nM and an IC50 (EBC-1) of 210 nM. It also gave an IC50 (HCT-116) greater than 10000 nM.
In the case of Cn1cc(-c2ccc(=O)n(CCOc3ccnc4cc(OCc5ccc(C(=O)Nc6ccccc6N)cc5)ccc34)n2)cn1, the IC50 [1] is reported as 0.44 nM, the IC50 (Histone deacetylase 1 [2]) is reported as 156 nM and the IC50 (EBC-1) is reported as 42 nM. It also gave an IC50 (HCT-116) of 1800 nM.
Cn1cc(-c2ccc(=O)n(CCOc3ccnc4cc(-c5ccc(C(=O)Nc6ccccc6N)s5)ccc34)n2)cn1 gave an IC50 [1] of 1.3 nM, an IC50 (Histone deacetylase 1 [2]) of 467 nM and an IC50 (EBC-1) of 120 nM. The IC50 (HCT-116) was greater than 10000 nM.
Cn1cc(-c2ccc(=O)n(CCOc3ccnc4cc(C(=O)Nc5ccccc5N)ccc34)n2)cn1 gave an IC50 [1] of 37 nM, an IC50 (Histone deacetylase 1 [2]) greater than 1000 nM and an IC50 (EBC-1) greater than 10000 nM. It also gave an IC50 (HCT-116) greater than 10000 nM.
